# PPC-1+TRAIL kill = compounds killing PPC-1 cancer cells with TRAIL present (potentiator screen, no TRAIL-free arm); 0.41% of 220,000 active; cell killing (% activity), % at 4 µM or 5 µM; PPC-1 cells + TRAIL, ATPLite viability luminescence; AID 1443;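 active = cell killing above 50% in the first pass at 4 µM, then a duplicate retest at 5 µM averaging 50% or more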;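 also: plate controls were cells with TRAIL plus DMSO for no effect and medium-only wells lacking cells for full effect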
# FLuc act counter = affects firefly luciferase, flagging false hits in luciferase stimulation screens; P08659; activation factor at 10 µM; AID 1027; ATPlite luciferase biochemical, luminescence, 10 min; 0 = ATP-free wells, 1 = DMSO control; 200,000 tested, under 10 active;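 active = luciferase activation factor, scaled between plate controls, of at least 2 with compound at 10 µM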
# Target sequence (P08659 whole entry, looked up): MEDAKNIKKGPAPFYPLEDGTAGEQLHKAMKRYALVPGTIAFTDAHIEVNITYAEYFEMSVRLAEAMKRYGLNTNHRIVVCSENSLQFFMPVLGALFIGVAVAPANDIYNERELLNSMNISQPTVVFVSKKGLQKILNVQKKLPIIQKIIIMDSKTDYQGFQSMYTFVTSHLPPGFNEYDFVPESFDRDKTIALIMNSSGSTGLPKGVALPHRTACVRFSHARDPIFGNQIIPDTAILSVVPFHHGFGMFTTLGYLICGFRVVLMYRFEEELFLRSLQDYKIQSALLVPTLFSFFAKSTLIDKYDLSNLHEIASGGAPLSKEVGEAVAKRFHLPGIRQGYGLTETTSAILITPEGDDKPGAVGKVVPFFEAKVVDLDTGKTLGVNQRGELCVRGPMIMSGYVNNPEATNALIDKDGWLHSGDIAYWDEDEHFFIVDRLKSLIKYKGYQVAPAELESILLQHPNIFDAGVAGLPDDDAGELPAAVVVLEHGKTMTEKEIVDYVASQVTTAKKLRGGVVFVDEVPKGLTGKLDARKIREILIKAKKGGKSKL
#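 Assay system: Luciferase/luciferin detection reagent, cell-free biochemical luciferase assay / Also added: ATP substrate / Schedule: 10 min at ambient temperature / Measured by: luminescence measurement of luciferase light output / Benchmarks: low control with PBS replacing ATP, high control enzyme plus ATP without compound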
# C8 TRAIL sens = caspase-8 TRAIL sensitization; AID 624354; NB7+C8 cells + TRAIL, ATPlite viability luminescence; inhibition (viability loss, TRAIL sensitization), % at 10 µM; 1% of 360,000 active;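 active = compounds causing at least 50% loss of cell viability in the single-dose screen, relative to plate controls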
# FLuc inh counter = Photinus pyralis luciferase inhibition counter-screen. P08659. ATPLite firefly luciferase biochemical luminescence, 10 min. inhibition, % at 10 µM. 1.5% of 200,000 active;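 active = inhibition above about 50% when tested at 10 µM, limit read from the data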
# Active calls of the source: *; / = no result shown. Only some compounds are listed: those with a hit (about 1.5% of all), similar ones and a draw of the others.
SMILES,PPC-1+TRAIL kill,FLuc act counter,C8 TRAIL sens,FLuc inh counter
N/C(=N\OC(=O)c1ccccc1Cl)c1cccnc1,29.0,0.2,68.7*,83.4*
Oc1ccc(Cl)cc1N=Nc1ccccc1,/,/,15.8,/
O=c1cc(-c2ccccc2)nc2nc(-c3ccccc3)[nH]n12,17.4,0.5,9.1,45.2
CC1CCc2sc(-c3n[nH]c(=S)o3)cc2C1 (centres undefined),31.8,0.4,16.8,57.0*
Cc1ccc2nc(NC(=O)CCCc3nc4ccccc4s3)sc2c1,19.6,1,5.8,3.1
CCOC(=O)c1sc(N(Cc2ccccc2)C(=O)COC(=O)c2ccccc2O)nc1C,15.7,1.1,-0.9,-5.4
C[n+]1ccccc1COc1ccc(C(C)(C)C)cc1,17.2,1.1,-8.3,-9.5
CN(C)CCSc1nnc(-c2ccccc2)o1,-21.9,1.1,2.1,-8.2
O=C(CC(=O)c1cc(Cl)ccc1O)c1ccccc1,10.6,1,26.1,-0.6
O=Nc1c(-c2c(O)[nH]c3cc(Br)ccc23)[nH]c2ccccc12,/,/,83.5*,/
CN(C(=O)CSc1nnc(Nc2ccccc2)s1)c1c(N)n(Cc2ccccc2)c(=O)[nH]c1=O,9.4,1,-13.4,-3.8
Cc1nc(NC(=O)/C=C/c2ccco2)sc1C,7.1,0.7,46.4,34.5
O=C(c1cc(-c2ccc(F)cc2)on1)N1CCCCCC1,/,/,15.7,/
COCCCNC(=O)c1cc(-c2cccnc2)nc2ccccc12,/,/,-15.3,/
N/C(=N\OC(=O)CCCc1ccccc1)c1ccccc1,/,/,-7.7,/
C#Cc1ccc([C@H]2C=C(C(=O)NCc3ccccc3)O[C@@H](OCC)[C@@H]2CCCO)cc1,0.9,1,2.4,-1.5
Cc1ccc(C(=O)/C=C/Nc2ccc3c(c2)OCO3)cc1,49.6,0.2,61.4*,79.6*
CC1(c2ccc3c(c2)OCO3)NC(=O)N(CC(=O)Nc2ccccc2)C1=O (centres undefined),/,/,-8.2,/
CCOC(=O)CSc1ncnc2c1cnn2-c1ccccc1,17.6,0.8,-7.6,15.7
COc1ccc(-c2nc3ccccc3n2Cc2ccccc2)cc1,7.7,1,4.5,4.8
C(=C\c1ccccc1)/C=N/Nc1nc2ccccc2[nH]1,20.7,0.4,3.8,63.1*
CCOC(=O)C1=CCN(S(=O)(=O)c2ccccc2C)C1c1ccc(Cl)cc1 (centres undefined),/,/,59.4*,/
COc1cccc(C(=O)O/N=C(\C)c2cnccn2)c1,4.6,0.3,-0.8,65.2*
CCn1c(-c2cccs2)nc2ccccc21,-4.9,0.9,12.6,13.7
CCOC(=O)c1c(C)nc2sc3c(=O)n(-c4ccc(C(C)=O)cc4)nnc3c2c1-c1ccc(OC)cc1,16.7,1,5.2,-2.5
SMILES,PPC-1+TRAIL kill,FLuc act counter,C8 TRAIL sens,FLuc inh counter
COc1ccc(N=Nc2nc(-c3ccccc3)c(-c3ccccc3)[nH]2)cc1,17.7,1,-3.9,-0.4
CNC(=S)N/N=C/C1=CCC2CC1C2(C)C (centres undefined),24.8,0.4,5.5,62.2*
COc1ccc(CCNC(=O)C2CCN(C(=O)c3ccc(OC)c(OC)c3)CC2)cc1,/,/,5.0,/
Cc1ccc(/C=N/NC(=O)c2n[nH]c3c2CCCC3)cc1,3.8,/,16.8,/
CCOc1ccc(NC(=O)c2nsc(Cl)c2Cl)cc1,12.6,0.5,37.0,50.7*
COc1ccc(-c2csc(NC(C)=O)n2)cc1OC,15.3,0.9,-9.5,11.2
Cc1cccc(Cn2ncc(Cl)c(Cl)c2=O)c1,9.5,1.1,53.7*,-9.5
Cc1ccc(S(=O)(=O)c2ccc([N+](=O)[O-])o2)cc1,/,/,92.4*,/
Cc1cccc(/C(N)=N/OC(=O)c2cccs2)c1,23.7,0.1,41.0,90.3*
O=C(/C=C/c1ccco1)Nc1nc(-c2ccccc2)cs1,5.4,0.7,18.9,27.5
CCN1CCN(Cc2ccc(NC(=O)c3ccc(C)c(NC(=O)c4c[nH]c5cc(C(F)(F)F)ccc5c4=O)c3)cc2C(F)(F)F)CC1,26.9,/,94.8*,/
O=c1c(Br)c(Br)cnn1-c1ccccc1,33.4,1,96.7*,-4.2
Cc1ccc(/C=N/Nc2ccccn2)s1,/,/,1.3,/
COc1ccc(-c2cc3ccc(F)cc3cn2)cc1,/,/,57.3*,/
COc1ccc2cc(C#N)c(SCC(=O)N3CCCC3)nc2c1,14.0,1.1,8.4,-6.8
Cn1c(O)c(N=NC(=O)c2ccco2)c2ccccc21,22.8,0.4,40.2,64.3*
O=C(COC(=O)/C=C/c1cccc(Cl)c1Cl)Nc1ccc2[nH]c(=O)[nH]c2c1,/,/,-2.1,/
NC(C(=O)O)C1ON=C(Cl)C1O (centres undefined),/,/,77.6*,/
Cc1cc(C)n(-c2nc(Nc3ccccc3C(F)(F)F)nc(-n3nc(C)cc3C)n2)n1,17.1,1.1,57.2*,-6.7
Cc1ccc(C)c(C(=O)Cn2ncc(Cl)c(Cl)c2=O)c1,26.3,1,96.6*,-3.8
Cc1ccc(NC(=O)ON=C2CCCC2)cc1,-6.7,0.4,8.4,61.7*
N#C/C(=C(/O)COC(=O)CCCNC(=O)c1ccc(Cl)cc1)c1nc2ccccc2[nH]1,4.3,0.9,6.9,7.3
CCCCCCN(C(=O)CCCCCN1C(=O)NC(c2ccc(-c3ccccc3)cc2)C(C(=O)OCc2ccccc2)=C1C)C(C)C(=O)NCCCC (centres undefined),18.2,1,/,-1.5
O=C(N/N=C/c1cccc([N+](=O)[O-])c1)c1cc(-c2ccc3c4c(cccc24)CC3)n[nH]1,12.5,1,-15.6,-1.7
C(=N\Nc1ncnc2ccccc12)/c1ccccc1,33.3,0.3,25.0,73.8*
SMILES,PPC-1+TRAIL kill,FLuc act counter,C8 TRAIL sens,FLuc inh counter
CCCCCCCCCCCCCCCC[N+](C)(C)CCl,/,/,90.5*,/
O=C(COc1ccccc1)c1ccccc1,/,/,0.1,/
O=c1[nH]c2ccccc2nc1/C=C/c1ccc(Cl)cc1,38.0,0.3,73.1*,69.6*
CSc1nnc(NC(=O)c2ccc(S(=O)(=O)N(C)C)cc2)s1,20.7,0.4,39.5,60.5*
O=C(NNC(=O)c1ccc([N+](=O)[O-])cc1)c1ccncc1,2.2,1,-6.6,-3.8
Cc1cc(/C=N/NC(=O)C(O)(c2ccccc2)c2ccccc2)c(C)n1-c1ccccc1,17.9,1,-3.8,-0.7
O=C(Nc1nc2ccc(F)cc2s1)c1cccs1,17.1,0.5,33.7,50.5*
CNc1ncnc(Sc2nc(N)nc3nc[nH]c23)c1[N+](=O)[O-],/,/,73.8*,/
Cn1ncc(Cl)c1C(=O)Nc1nc2ccc(Cl)cc2s1,21.0,0.4,27.3,60.3*
CC/C(=N\NC(=O)c1csc(C)c1C)c1cccs1,39.7,0.2,50.5*,80.6*
Cc1ccc(N=Nc2cc(C)ccc2N)cc1,34.1,/,68.6*,/
CN=C1S/C(=C\c2cc(C)n(-c3ccccc3F)c2C)C(=O)N1C,40.5,0.2,54.7*,81.5*
Nc1ccc(Nc2nc(-c3cccs3)cs2)cc1,/,0.1,-2.2,89.8*
COc1cc(/C=N/Nc2ccccn2)cc(OC)c1O,39.9,0.2,13.1,78.5*
S=C(NCCc1ccccc1)N/N=C/c1cccc(Cl)c1Cl,27.4,1,4.0,-1.9

# Assay outcomes from PubChem BioAssay.
